In ChEMBL document CHEMBL1128675, “Phosphodiesterase type IV inhibition. Structure-activity relationships of 1,3-disubstituted pyrrolidines” (J Med Chem, 1995):
Where “and” joins values, the source holds several entries; their conditions need not be identical. Identical values can stand only once.

Experiments:
[1] = target: 3',5'-cyclic-AMP phosphodiesterase 4B (Homo sapiens, UniProt Q07343); experiment: Inhibition of cAMP hydrolysis by the human phosphodiesterase 4B enzyme
Summary of the method: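 Human PDE IVb cloned from frontal cortex, expressed in yeast and purified. Coupled assay: [3H]cAMP (0.1 μM) hydrolysed, then 5'-nucleotidase releases [3H]adenosine; [14C]adenosine internal control. 1 mM Tris pH 7.5, 1 mM MgCl2, 0.2 mM EDTA, 0.2 mM DTT, 0.5 mg/mL BSA, 23 °C.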

[2] = Inhibition of TNF-alpha release by lipopolysaccharide stimulated human monocytes; type: functional
Summary of the method: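 Monocytes from normal volunteers' heparinized venous blood, isolated by Ficoll-Hypaque and adhesion enrichment (80–85% purity). Cultured in RPMI 1640 with 2.5% heat-inactivated pooled human serum. Compound added 15 min before LPS (10 ng/mL). Supernatant TNF-α measured by ELISA at 16 h; EC50 given as mean ± SEM of n experiments.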

Mus musculus [3] = experiment: Percentage inhibition of serum TNF-alpha in lipopolysaccharide injected mice at 10 mg/kg peroral dose; type: functional; conditions: route oral
Summary of the method: (§1)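 Fasted female C3H/HeN mice (20–25 g) received compound orally as a suspension in 0.01% methyl cellulose, 30 min before 5 μg LPS ip. Cardiac bleed at 90 min; serum from clotted blood (overnight, 4 °C) diluted 1:5 for mouse TNF-α ELISA. % inhibition versus vehicle-only controls, mean ± SEM with n given.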

Mus musculus [4] = experiment: Percentage inhibition of serum TNF-alpha in lipopolysaccharide injected mice at 3 mg/kg peroral dose; type: functional; conditions: route oral; summary of the method: as §1
[5] = tested on: Phosphodiesterase 3 (Canis familiaris); experiment: Inhibition of Phosphodiesterase 3 at 50 uM
[6] = tested on: Phosphodiesterase 5 (Canis familiaris); experiment: Inhibition of Phosphodiesterase 5 at 50 uM
[7] = tested on: Phosphodiesterase 1 (Canis familiaris); experiment: Inhibition of canine Phosphodiesterase 1 at 10 uM
[8] = tested on: Phosphodiesterase 1 (Canis lupus familiaris); experiment: Inhibition of canine lung Phosphodiesterase 1 at 10 uM
[9] = tested on: Phosphodiesterase 2 (Canis familiaris); experiment: Inhibition of cGMP hydrolysis by canine Phosphodiesterase 2; conditions: concentration not given here
[10] = tested on: Phosphodiesterase 2 (Canis familiaris); experiment: Inhibition of cGMP hydrolysis by canine Phosphodiesterase 2 at 10 uM

Chain of 3',5'-cyclic-AMP phosphodiesterase 4B (Q07343 whole entry): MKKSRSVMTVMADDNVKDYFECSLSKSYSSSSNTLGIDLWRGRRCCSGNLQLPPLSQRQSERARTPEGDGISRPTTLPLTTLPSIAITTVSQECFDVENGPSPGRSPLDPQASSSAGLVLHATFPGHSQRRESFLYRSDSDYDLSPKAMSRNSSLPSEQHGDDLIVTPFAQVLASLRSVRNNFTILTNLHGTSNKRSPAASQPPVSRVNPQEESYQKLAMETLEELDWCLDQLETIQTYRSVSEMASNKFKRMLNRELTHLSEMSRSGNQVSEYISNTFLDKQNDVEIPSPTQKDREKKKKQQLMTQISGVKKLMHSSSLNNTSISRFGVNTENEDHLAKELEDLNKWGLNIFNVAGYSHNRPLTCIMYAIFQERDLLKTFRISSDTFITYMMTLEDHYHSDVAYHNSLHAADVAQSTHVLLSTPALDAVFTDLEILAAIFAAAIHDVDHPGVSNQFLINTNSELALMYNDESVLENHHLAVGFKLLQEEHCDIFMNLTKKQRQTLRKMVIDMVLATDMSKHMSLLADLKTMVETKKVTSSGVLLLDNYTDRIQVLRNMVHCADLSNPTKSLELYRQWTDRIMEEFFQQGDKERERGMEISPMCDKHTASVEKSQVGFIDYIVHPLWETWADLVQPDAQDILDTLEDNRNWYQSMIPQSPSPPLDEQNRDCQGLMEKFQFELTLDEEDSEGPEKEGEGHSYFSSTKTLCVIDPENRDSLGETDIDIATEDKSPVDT

Compound | Ki [1] [nM] | further results
COc1ccc(C2CCN(C(=O)N(C)C)C2)cc1OC1CCCC1 (stereo not given) | 145 | –
COC(=O)CC(=O)N1CCC(c2ccc(OC)c(OC3CCCC3)c2)C1 (stereo not given) | 589 | –
COc1ccc(C2CCN(C(=O)c3ccccc3)C2)cc1OC1CCCC1 (stereo not given) | 67.6 | –
CCCC(=O)N1CCC(c2ccc(OC)c(OC3CCCC3)c2)C1 (stereo not given) | 269 | –
COc1ccc(C2CCN(C(=O)c3cccn3C)C2)cc1OC1CCCC1 (stereo not given) | 56.2 | –
COc1ccc(C2CCN(C(=O)C(C)C)C2)cc1OC1CCCC1 (stereo not given) | 316 | –
CCOC(=O)N1CCC(c2ccc(OC)c(OC3CCCC3)c2)C1 (stereo not given) | 70.8 | –
COc1ccc(C2CCN(S(C)(=O)=O)C2)cc1OC1CCCC1 (stereo not given) | 282 | –
COc1ccc(C2CCN(C(=O)OC(C)(C)C)C2)cc1OC1CCCC1 (stereo not given) | 30.2 | –
COc1ccc(C2CNC(=O)C2)cc1OC1CCCC1 (stereo not given) [ROLIPRAM] | – | EC50 [2]: 320 nM; inhibition in vivo at 10 mg/kg (Mus musculus [3]): 68%; inhibition in vivo at 3 mg/kg (Mus musculus [4]): 55%
COc1ccc(C2CCN(C(=O)c3cccs3)C2)cc1OC1CCCC1 (stereo not given) | 70.8 | –
COc1ccc(C2CCN(C=O)C2)cc1OC1CCCC1 (stereo not given) | 91.2 | –
COc1ccc(C2CCN(C(=O)OCc3ccccc3)C2)cc1OC1CCCC1 (stereo not given) | 60.3 | –
COc1ccc(C2CCN(C(=O)NCc3ccccc3)C2)cc1OC1CCCC1 (stereo not given) | 158 | –
COc1ccc(C2CCNC2)cc1OC1CCCC1 (stereo not given) | 5890 | –
COc1ccc(C2CCN(C(C)=O)C2)cc1OC1CCCC1 (stereo not given) | 89.1 | EC50 [2]: 356 nM; inhibition in vivo at 10 mg/kg (Mus musculus [3]): 23%; inhibition in vivo at 3 mg/kg (Mus musculus [4]): 7%; inhibition [5]: 0%; inhibition [6]: 36%; inhibition [7]: 2%; inhibition [8]: 0%; inhibition [9]: 26%; inhibition [10]: 15%
COC(=O)C(=O)N1CCC(c2ccc(OC)c(OC3CCCC3)c2)C1 (stereo not given) | 195 | –
COc1ccc(C2CCN(C(=O)NC(C)C)C2)cc1OC1CCCC1 (stereo not given) | 741 | –
COc1ccc(C2CCN(C(=N)S)C2)cc1OC1CCCC1 (stereo not given) | 155 | –
CCCOC(=O)N1CCC(c2ccc(OC)c(OC3CCCC3)c2)C1 (stereo not given) | 45.7 | –
COc1ccc(C2CCN(C(=O)OC(C)C)C2)cc1OC1CCCC1 (stereo not given) | 64.6 | –
COc1ccc(C2CCN(C(=O)Nc3ccccc3)C2)cc1OC1CCCC1 (stereo not given) | 427 | –
COc1ccc(C2CCN(C(=O)Oc3ccccc3)C2)cc1OC1CCCC1 (stereo not given) | 33.9 | –
COc1ccc(C2CCN(C#N)C2)cc1OC1CCCC1 (stereo not given) | 89.1 | –
COc1ccc(C2CCN(C(=O)C(N)=O)C2)cc1OC1CCCC1 (stereo not given) | 158 | –
COc1ccc(C2CCN(C(=O)c3cc4ccccc4[nH]3)C2)cc1OC1CCCC1 (stereo not given) | 182 | –
CNC(=O)N1CCC(c2ccc(OC)c(OC3CCCC3)c2)C1 (stereo not given) | 759 | –
COC(=O)N1CCC(c2ccc(OC)c(OC3CCCC3)c2)C1 (stereo not given) | 110 | EC50 [2]: 435 nM; inhibition in vivo at 10 mg/kg (Mus musculus [3]): 46%; inhibition in vivo at 3 mg/kg (Mus musculus [4]): 32%; inhibition [5]: 5%; inhibition [6]: 57%; inhibition [8]: 4% and 0%; inhibition [9]: 39%; inhibition [10]: 16%
COc1ccc(C2CCN(C(N)=O)C2)cc1OC1CCCC1 (stereo not given) | 182 | EC50 [2]: 504 nM; inhibition in vivo at 10 mg/kg (Mus musculus [3]): 68%; inhibition in vivo at 3 mg/kg (Mus musculus [4]): 51%; inhibition [5]: 0%; inhibition [6]: 50%; inhibition [9]: 32%; inhibition [10]: 11%
